Measurements gathered from unrelated publications.
Compare with care: the assays were run in different laboratories.
Target: Myotonin-protein kinase (DMPK, Homo sapiens, UniProt Q09013)
Sequence (Q09013 1-629, as in one of the studies): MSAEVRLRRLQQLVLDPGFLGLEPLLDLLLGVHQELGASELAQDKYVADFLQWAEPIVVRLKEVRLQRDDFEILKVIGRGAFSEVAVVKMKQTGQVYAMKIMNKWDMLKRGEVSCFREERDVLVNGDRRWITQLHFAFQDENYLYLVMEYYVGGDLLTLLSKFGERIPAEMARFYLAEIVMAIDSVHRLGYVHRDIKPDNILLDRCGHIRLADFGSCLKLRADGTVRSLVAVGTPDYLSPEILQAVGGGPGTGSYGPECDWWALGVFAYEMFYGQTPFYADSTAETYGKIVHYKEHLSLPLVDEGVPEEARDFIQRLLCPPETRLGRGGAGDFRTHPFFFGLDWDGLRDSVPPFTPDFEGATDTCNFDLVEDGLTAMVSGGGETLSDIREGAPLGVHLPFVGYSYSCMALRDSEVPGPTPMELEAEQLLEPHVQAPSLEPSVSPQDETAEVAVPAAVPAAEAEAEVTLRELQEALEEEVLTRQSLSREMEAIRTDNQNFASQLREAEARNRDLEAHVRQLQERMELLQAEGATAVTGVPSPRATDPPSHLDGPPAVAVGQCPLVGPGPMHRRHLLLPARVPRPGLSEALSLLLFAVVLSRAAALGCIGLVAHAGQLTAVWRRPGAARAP

SMILES | effect on | action | technique | concentration | quantity | value
CCCCC(=O)Nc1ccc(-c2ccc3ncn(CCC)c(=O)c3c2)cn1 | binding | – | competition with immobilised ligand | 0.5 µM | remaining binding | 83%
C=CC(=O)N1CCC([C@@H]2CCNc3c(C(N)=O)c(-c4ccc(Oc5ccccc5)cc4)nn32)CC1 | enzyme activity | inhibitor | – | 1 µM | inhibition | 10%
COc1ccc2[nH]c3c4[nH]c5ccc(OC)cc5c4c4c(c3c2c1)C(=O)NC4=O | binding | – | competition with immobilised ligand | 1 µM | remaining binding | 56%
C1=C/COCc2cc(ccc2OCCN2CCCC2)Nc2nccc(n2)-c2cccc(c2)COC/1 | binding | – | – | 0.1 µM | remaining binding | 100%
COc1ccc2oc(-c3ccc4nc(N)oc4c3)c/c(=N\c3ccccc3NC(=O)CCN)c2c1 | binding | – | – | 1 µM | remaining binding | 102%
Cc1ccc(NC(=O)c2ccnc(C(F)(F)F)c2)cc1-c1cc(OCCO)nc(N2CCOCC2)c1 | binding | – | competition with immobilised ligand | 1 µM | remaining binding | 100%
CC(C)S(=O)(=O)c1ccc2nccc(Nc3ccc4sc(C5CCCC5)nc4c3)c2c1 | enzyme activity | inhibitor | – | 1 µM | activity vs control | 80%
C=CC(=O)N1CCC[C@@H](n2nc(-c3ccc(Oc4ccccc4)cc3)c3c(N)ncnc32)C1 | enzyme activity | inhibitor | – | 1 µM | inhibition | 1%
